Screening data (PubChem BioAssay)
Shown are actives, neighbours in structure and some others; about 3.7% of the full set was active somewhere.
hERG protect: hERG (human) protection from proarrhythmic block; AID 1511; Q12809; actives 0.51% (n = 310,000); activation (rescue from dofetilide block), less the hit threshold, % at 10 µM; CHO-hERG, FluxOR thallium flux, dofetilide IC70 present;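 active = activation above the mean of controls blocked by dofetilide plus 5 SD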;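 note: thallium influx through hERG after potassium depolarization seen as dye fluorescence rise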
KCNK3 block: human KCNK3 channel inhibition, primary screen | O14649 | actives 0.84% (n = 340,000) | CHO-KCNK3 thallium flux, FluxOR fluorescence; hits give low values | B-score at 10 µM;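 active = B-score under library mean minus 4 SD, starting fluorescence ratio at most library mean plus 5 SD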;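 note: more negative B-score means stronger inhibition of thallium flux through KCNK3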
Target sequence (O14649 whole entry, looked up): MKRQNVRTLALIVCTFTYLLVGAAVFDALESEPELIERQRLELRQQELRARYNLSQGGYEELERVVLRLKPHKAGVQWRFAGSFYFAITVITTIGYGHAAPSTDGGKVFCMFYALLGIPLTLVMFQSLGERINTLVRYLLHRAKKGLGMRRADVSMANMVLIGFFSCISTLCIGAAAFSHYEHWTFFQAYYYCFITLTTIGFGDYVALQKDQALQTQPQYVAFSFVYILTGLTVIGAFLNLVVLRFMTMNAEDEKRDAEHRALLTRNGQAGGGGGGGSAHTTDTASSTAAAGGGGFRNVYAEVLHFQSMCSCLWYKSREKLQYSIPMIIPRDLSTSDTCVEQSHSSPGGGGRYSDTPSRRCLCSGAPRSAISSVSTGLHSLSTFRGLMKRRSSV
Kir21 block: blocks the mouse Kir2.1 inward-rectifier potassium channel. B-score at 10 µM. HEK293-Kir2.1, FluxOR thallium flux fluorescence; hits give low values. actives 0.85% (n = 310,000);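 active = fluorescence ratio B-score at or below minus 3 SD of library scores, with starting-brightness B-score within 2 SD, cut at about -4.2 in these data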;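 note: channel flux triggered by added potassium and thallium sulfate stimulus; B-score of peak minus minimum fluorescence over baseline after thallium stimulus; more negative B-score means stronger Kir2.1 block with less thallium influx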
KCNQ1 inh: blocks the human KCNQ1 potassium channel | CHO-K1 KCNQ1, FluxOR thallium flux fluorescence; hits give high values | B-score at 10 µM | actives 1.3% (n = 310,000) | AID 2642;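 active = compounds whose thallium flux B-score, printed positive for inhibition, exceeds three library SD while starting fluorescence stays within three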;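 note: channel opened by potassium depolarization with thallium stimulus after 20 min compound exposure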
KCNK9 inh: human KCNK9 channel inhibition; AID 488922; Q9NPC2; B-score at 10 µM; HEK293 KCNK9, FluxOR thallium flux fluorescence; hits give low values; actives 1.2% (n = 310,000);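 active = ratio B-score over 3 SD below the library mean, with starting fluorescence within 5 SD of its mean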;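 note: negative B-score means less thallium flux so channel inhibition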
KCNQ1 pot: potentiators or activators of human KCNQ1 potassium channel; P51787; CHO-K1 KCNQ1, thallium flux FluxOR fluorescence; hits give high values; B-score at 10 µM; actives 0.35% (n = 310,000); AID 2648;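 active = fluorescence ratio B-score, a plate-corrected score, at least three library SD, with initial intensity B-score within 5 SD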
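assay system = KCNQ1-transfected CHO-K1 cells | medium = assay buffer with matched DMSO | probe or stimulus = depolarizing K+/Tl+ stimulus, K2SO4 and Tl2SO4 each 12.5 mM in 5x stock | dosing = single dose | incubation = dye 90 min, compound 20 min, room temperature | detection = kinetic FluxOR fluorescence, 10 s baseline plus 110 s post-stimulus | evaluation = ratio B score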
KCNK9 block conf: confirmation of human KCNK9 potassium channel inhibitors | HEK293 KCNK9 cells, FluxOR thallium flux fluorescence | shares compounds with KCNK9 inh | inhibition, % at 10 µM | actives 43% (n = 4,900);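 active = thallium signal inhibited by more than 5 SD of the compound-free buffer control wells, on both duplicate plates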
Kir21 sel: mouse Kir2.1 off-target activity of KCNK9 modulators | actives 4% (n = 4,900) | Kir2.1 cells, FluxOR thallium flux fluorescence | AID 492993 | shares compounds with KCNK9 inh | inhibition, % at 10 µM;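 active = thallium signal drop more than 5 SD beyond the mean of the no-compound control wells, seen in both duplicate plates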;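 note: signal is fluorescence rise after thallium addition divided by baseline fluorescence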
HEK293 Tl ctr: second check of KCNK9 modulator effects in non-induced HEK293 cells. shares compounds with KCNK9 inh. FluxOR thallium flux. inhibition, % at 10 µM. actives 40% (n = 4,900);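 active = thallium signal drop beyond 5 SD of the untreated control mean, on both duplicate plates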
A number is an active result.

Results for COc1ccc(/C=N/N(c2ccccc2)c2ccccc2)cc1O ?
hERG protect: inactive; KCNK3 block: inactive; Kir21 block: inactive; KCNQ1 inh: 8; KCNK9 inh: inactive; KCNQ1 pot: inactive; KCNK9 block conf: inactive; Kir21 sel: inactive; HEK293 Tl ctr: inactive

How did COc1cc(-c2nc(-c3ccccc3)c(-c3cc([N+](=O)[O-])ccc3C)[nH]2)cc(OC)c1OC do in these assays?
hERG protect: inactive; KCNK3 block: -11.5; Kir21 block: inactive; KCNQ1 inh: 9; KCNK9 inh: -13.5; KCNQ1 pot: inactive; KCNK9 block conf: 60.0%; Kir21 sel: inactive; HEK293 Tl ctr: 23.5%

Results for Oc1ccc(N2CCN(c3nc(-c4cccs4)nc4ccccc34)CC2)cc1 ?
hERG protect: inactive; KCNK3 block: inactive; Kir21 block: inactive; KCNQ1 inh: inactive; KCNK9 inh: -8.4; KCNQ1 pot: inactive; KCNK9 block conf: inactive; Kir21 sel: inactive; HEK293 Tl ctr: inactive

Results for CCOC(=O)/C(=N\Nc1ccccc1Cl)N(C)C1CCCCC1 ?
hERG protect: inactive; KCNK3 block: inactive; Kir21 block: inactive; KCNQ1 inh: inactive; KCNK9 inh: -8.8; KCNQ1 pot: inactive; KCNK9 block conf: 64%; Kir21 sel: inactive; HEK293 Tl ctr: 50%

How did Oc1ccc(-c2nc3c4c(ncn3n2)-c2ccccc2CC42CCCC2)cc1 do in these assays?
hERG protect: inactive; KCNK3 block: inactive; Kir21 block: inactive; KCNQ1 inh: inactive; KCNK9 inh: -9; KCNQ1 pot: inactive; KCNK9 block conf: 36%; Kir21 sel: inactive; HEK293 Tl ctr: 35%

How did Cc1ccccc1COc1ccc(/C=N/NC(=O)c2nnn(-c3nonc3N)c2CN2CCC(C)CC2)cc1 do in these assays?
hERG protect: inactive; KCNK3 block: inactive; Kir21 block: inactive; KCNQ1 inh: inactive; KCNK9 inh: inactive; KCNQ1 pot: inactive; KCNK9 block conf: inactive; Kir21 sel: inactive; HEK293 Tl ctr: inactive

How did CC[n+]1c(/C=C(\C)SC)sc2ccccc21 do in these assays?
hERG protect: inactive; KCNK3 block: inactive; Kir21 block: inactive; KCNQ1 inh: inactive; KCNK9 inh: inactive; KCNQ1 pot: inactive

Results for COc1ccc(C(=O)NCCc2nnc(SCc3nc4ccccc4c(=O)[nH]3)n2C)cc1 ?
hERG protect: inactive; KCNK3 block: inactive; Kir21 block: inactive; KCNQ1 inh: inactive; KCNK9 inh: inactive; KCNQ1 pot: inactive

What do the screens show for `O=C(c1ccc2c(Cl)c3c(nc2c1)CCCC3)N1CCN(c2ccc(F)cc2)CC1`?
hERG protect: inactive; KCNK3 block: inactive; Kir21 block: inactive; KCNQ1 inh: inactive; KCNK9 inh: inactive; KCNQ1 pot: inactive; KCNK9 block conf: inactive; Kir21 sel: inactive; HEK293 Tl ctr: inactive

Results for Cc1cc(/C=c2\sc3nc4ccccc4n3c2=O)c(C)n1-c1ccc(C(=O)O)cc1 ?
hERG protect: inactive; KCNK3 block: inactive; Kir21 block: inactive; KCNQ1 inh: inactive; KCNK9 inh: inactive; KCNQ1 pot: inactive; KCNK9 block conf: inactive; Kir21 sel: inactive; HEK293 Tl ctr: inactive

How did N#CCCN1CCN(CCC#N)C1=S do in these assays?
KCNK3 block: inactive

What do the screens show for `Cc1cccc(CN2CCCC(C(=O)N3CCc4ccccc4C3)C2)c1` (stereo unspecified)?
hERG protect: inactive; KCNK3 block: inactive; Kir21 block: inactive; KCNQ1 inh: inactive; KCNK9 inh: inactive; KCNQ1 pot: inactive; KCNK9 block conf: inactive; Kir21 sel: inactive; HEK293 Tl ctr: inactive

What do the screens show for `COc1ccc(/C=C2\SC(=S)N(C(Cc3ccccc3)C(=O)O)C2=O)cc1` (stereo unspecified)?
hERG protect: inactive; KCNK3 block: inactive; Kir21 block: inactive; KCNQ1 inh: inactive; KCNK9 inh: inactive; KCNQ1 pot: inactive; KCNK9 block conf: inactive; Kir21 sel: inactive; HEK293 Tl ctr: inactive

Results for COc1ccc(-c2coc3cc(OC(C)=O)c(OC)cc3c2=O)cc1 ?
KCNK3 block: inactive

What do the screens show for `COC(=O)/C(=C\Nc1ccc(Cl)c2ccccc12)c1ncc(C(F)(F)F)cc1Cl`?
hERG protect: inactive; KCNK3 block: inactive; Kir21 block: inactive; KCNQ1 inh: inactive; KCNK9 inh: inactive; KCNQ1 pot: inactive

Results for COc1ccc(C(=O)NCc2nnc(SCC(=O)Nc3ccccc3OC)n2C)cc1 ?
hERG protect: inactive; KCNK3 block: inactive; Kir21 block: inactive; KCNQ1 inh: inactive; KCNK9 inh: inactive; KCNQ1 pot: inactive; KCNK9 block conf: inactive; Kir21 sel: inactive; HEK293 Tl ctr: inactive

What do the screens show for `O=C(NCC1COCCO1)c1cc(COc2c(F)cccc2F)on1` (stereo unspecified)?
hERG protect: inactive; KCNK3 block: inactive; Kir21 block: inactive; KCNQ1 inh: inactive; KCNK9 inh: inactive; KCNQ1 pot: inactive

What do the screens show for `CC(C)N1C(=O)C(Cc2nc3ccccc3c(=O)n2-c2ccccc2)c2ccccc21` (stereo unspecified)?
hERG protect: inactive; KCNK3 block: inactive; Kir21 block: inactive; KCNQ1 inh: inactive; KCNK9 inh: inactive; KCNQ1 pot: inactive; KCNK9 block conf: inactive; Kir21 sel: inactive; HEK293 Tl ctr: inactive

How did O=C(CN1C(=O)NC2(CCCC2)C1=O)NCCc1ccccc1 do in these assays?
KCNK3 block: inactive

Results for CC(=O)NC(=S)Nc1ccc(N2CCOCC2)c(S(=O)(=O)Nc2cc(Cl)ccc2Cl)c1 ?
hERG protect: inactive; KCNK3 block: inactive; Kir21 block: inactive; KCNQ1 inh: inactive; KCNK9 inh: -15; KCNQ1 pot: inactive; KCNK9 block conf: 66%; Kir21 sel: inactive; HEK293 Tl ctr: 27%

Results for O=C(NC(=S)N1CCN(c2ccc(Cl)cc2[N+](=O)[O-])CC1)c1ccco1 ?
hERG protect: inactive; KCNK3 block: inactive; Kir21 block: inactive; KCNQ1 inh: inactive; KCNK9 inh: inactive; KCNQ1 pot: inactive

Results for CCC1=NN2C(=N)/C(=C/c3ccc(OS(=O)(=O)c4ccccc4)cc3)C(=O)N=C2S1 ?
hERG protect: inactive; KCNK3 block: inactive; Kir21 block: inactive; KCNQ1 inh: inactive; KCNK9 inh: inactive; KCNQ1 pot: inactive; KCNK9 block conf: inactive; Kir21 sel: inactive; HEK293 Tl ctr: inactive
